Measurements reported in ChEMBL document CHEMBL2331117 (J Med Chem, 2013).

Legend:
[1] = test system: Mus musculus; test: In vivo inhibition of mTORC2-mediated phosphorylation of AKT at serine 473 in human PC3 cells xenografted into athymic nude mouse at 100 mg/kg, po after 8 hrs by Western blotting analysis relative to control; type: functional; conditions: PC-3, 8 h
How it was run: (§1)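 PC-3 cells grown in DMEM with 20% FBS were implanted subcutaneously at 3 × 10^6 cells in ice-cold HBSS into the hindflank of 5−8 week old male nude mice. At tumor size 200−500 mg, mice received a single oral dose of 100 mg/kg. Plasma and tumors were collected at 1, 4, 8, 16, 24 and 32 h. Tumor lysates from each group (n = 5) were pooled. Phospho-proteins were quantified by Western blot and normalized to α-tubulin.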

[2] = test system: Mus musculus; test: In vivo inhibition of mTORC1-mediated phosphorylation of 4EBP1 at ([…]) in human MCF7 cells xenografted into athymic nude mouse at 100 mg/kg, po after 32 hrs by Western blotting analysis relative to control; type: functional; conditions: MCF7, 32 h
[3] = target: Receptor-type tyrosine-protein kinase FLT3 (Homo sapiens, UniProt P36888); test: Inhibition of FLT3 (unknown origin)
[4] = test system: Mus musculus; test: In vivo inhibition of mTORC1-mediated phosphorylation of p70S6K at […] in human PC3 cells xenografted into athymic nude mouse at 100 mg/kg, po after 4 hrs by Western blotting analysis relative to control; type: functional; conditions: PC-3, 4 h; how it was run: as §1
[5] = test system: Mus musculus; test: In vivo inhibition of mTORC1-mediated phosphorylation of 4EBP1 at ([…]) in human MCF7 cells xenografted into athymic nude mouse at 100 mg/kg, po after 8 hrs by Western blotting analysis relative to control; type: functional; conditions: MCF7, 8 h
How it was run: (§2)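 MCF-7 cells (DMEM, 10% FBS) were implanted subcutaneously at 5 × 10^6 cells in 50% cold HBSS/50% growth-factor-reduced matrigel into the hindflank of 5−8 week old female nude mice. At tumor size 40−150 mg, mice received a single oral dose of 100 mg/kg. Tumor lysates were pooled per group. Phospho-AKT (S473, T308), p70S6K (T389), S6 (S240/244) and 4E-BP1 (T37/46) were measured by Western blot normalized to α-tubulin.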

[6] = test system: Mus musculus; test: In vivo inhibition of mTORC2-mediated phosphorylation of AKT at serine 473 in human PC3 cells xenografted into athymic nude mouse at 100 mg/kg, po after 32 hrs by Western blotting analysis relative to control; type: functional; conditions: PC-3, 32 h; how it was run: as §1
[7] = test system: MCF7; test: Antitumor activity against human MCF7 cells xenografted in athymic nude mouse at 100 mg/kg, po qd for 14 days relative to control; type: functional
How it was run: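 Female athymic nude (NCr) mice, 5–8 weeks old, bearing subcutaneous MCF-7 tumors staged at 100–200 mg. Compound given orally qd for 14 days at 50 or 100 mg/kg as a solution/fine suspension in water with a 1:1 molar ratio of 1 N HCl. Caliper tumor mass = length × width²/2, measured twice weekly; body mass recorded daily.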

[8] = test system: Mus musculus; test: In vivo inhibition of mTORC2-mediated phosphorylation of AKT at serine 473 in human MCF7 cells xenografted into athymic nude mouse at 100 mg/kg, po after 24 hrs by Western blotting analysis relative to control; type: functional; conditions: MCF7, 24 h; how it was run: as §2
[9] = Oral bioavailability in athymic nude mouse at 10 mg/kg; type: ADME, organism-based; conditions: in vivo
How it was run: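 For single-dose PK, compound was given intravenously and by oral gavage as a solution in EPW (5% ethanol/45% PEG400/water + 1:2 HCl m/m). Doses were 10 mg/kg in female athymic nude mice and 3 mg/kg in female CD rats and male beagle dogs.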

[10] = Clearance in CD rat at 3 mg/kg, iv; type: ADME, organism-based; design: dose 3 mg/kg, route intravenous; conditions: in vivo
How it was run: (§3)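 Single-dose PK: female athymic nude mice (10 mg/kg), female CD rats and male beagle dogs (3 mg/kg), male cynomolgus monkeys (3 mg/kg), given iv and by oral gavage. Solution in EPW (5% ethanol/45% PEG400/water), with 1:2 HCl (m/m) for mouse, rat and dog and 1:1.5 HCl (m/m) for monkey. Plasma levels followed over 24 h.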

[11] = test system: Mus musculus; test: In vivo inhibition of mTORC2-mediated phosphorylation of AKT at […] in human MCF7 cells xenografted into athymic nude mouse at 100 mg/kg, po after 4 hrs by Western blotting analysis relative to control; type: functional; conditions: MCF7, 4 h
How it was run: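 Human MCF-7 cells were implanted subcutaneously into the hindflank of female nude mice aged 5−8 weeks, at 5 × 10^6 cells in 50% cold HBSS/50% growth-factor-reduced matrigel. At a tumor size of 40−150 mg, mice got one oral dose. Tumor lysates were pooled per group. Phospho-AKT (T308) was read by Western blot and normalized to α-tubulin.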

[12] = Cmax in cynomolgus monkey at 3 mg/kg, iv; type: ADME, organism-based, Macaca fascicularis; design: dose 3 mg/kg, route intravenous; conditions: in vivo; how it was run: as §3
[13] = Drug uptake in tumor of athymic mouse xenografted with human PC3 cells at 100 mg/kg, po after 32 hrs; type: ADME, organism-based, Neoplasm, PC-3; design: dose 100 mg/kg, route oral; conditions: in vivo, BLD = below limit of detection
How it was run: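 PC-3 cells (3 × 10⁶, passages 10–14, in ice-cold HBSS) were implanted sc in 5–8 week old male nude mice. Tumors of 200–500 mg received a single oral 100 mg/kg dose. Plasma and tumor were collected at 1, 4, 8, 16, 24 and 32 h and homogenized in buffer. Lysates were pooled per group (n = 5), and phospho-proteins were measured by Western blot normalized to α-tubulin.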

[14] = Plasma concentration in athymic mouse plasma xenografted with human PC3 cells at 100 mg/kg, po after 1 hr; type: ADME, organism-based, PC-3; design: dose 100 mg/kg, route oral
[15] = test system: Mus musculus; test: In vivo inhibition of mTORC1-mediated phosphorylation of p70S6K at […] in human MCF7 cells xenografted into athymic nude mouse at 100 mg/kg, po after 24 hrs by Western blotting analysis relative to control; type: functional; conditions: MCF7, 24 h; how it was run: as §2
[16] = Plasma concentration in mouse at 100 mg/kg, po after 4 hrs; type: ADME, organism-based; design: dose 100 mg/kg, route oral
[17] = test system: Mus musculus; test: In vivo inhibition of mTORC1-mediated phosphorylation of pS6 at (serine 240/244) in human PC3 cells xenografted into athymic nude mouse at 100 mg/kg, po after 8 hrs by Western blotting analysis relative to control; type: functional; conditions: PC-3, 8 h; how it was run: as §1
[18] = Cmax in athymic nude mouse at 10 mg/kg, po; type: ADME, organism-based; design: dose 10 mg/kg, route oral; conditions: in vivo; how it was run: as §3
[19] = target: Mast/stem cell growth factor receptor Kit (Homo sapiens, UniProt P10721); test: Inhibition of KIT (unknown origin)
[20] = test system: Mus musculus; test: In vivo inhibition of mTORC2-mediated phosphorylation of AKT at […] in human MCF7 cells xenografted into athymic nude mouse at 100 mg/kg, po after 16 hrs by Western blotting analysis relative to control; type: functional; conditions: MCF7, 16 h; how it was run: as §2
[21] = test system: Mus musculus; test: In vivo inhibition of mTORC1-mediated phosphorylation of 4EBP1 at ([…]) in human PC3 cells xenografted into athymic nude mouse at 100 mg/kg, po after 8 hrs by Western blotting analysis relative to control; type: functional; conditions: PC-3, 8 h; how it was run: as §1
[22] = target: Hepatocyte growth factor receptor (Homo sapiens, UniProt P08581); test: Inhibition of MET (unknown origin)
[23] = target: Phosphatidylinositol 4,5-bisphosphate 3-kinase catalytic subunit alpha isoform (Homo sapiens, UniProt P42336); test: Inhibition of PI3Kalpha (unknown origin) using PIP2 as substrate after 2 hrs by luminescence assay
[24] = Cmax in athymic nude mouse at 10 mg/kg, iv; type: ADME, organism-based; design: dose 10 mg/kg, route intravenous; conditions: in vivo; how it was run: as §3

Sequence of Hepatocyte growth factor receptor (P08581 whole entry, canonical isoform): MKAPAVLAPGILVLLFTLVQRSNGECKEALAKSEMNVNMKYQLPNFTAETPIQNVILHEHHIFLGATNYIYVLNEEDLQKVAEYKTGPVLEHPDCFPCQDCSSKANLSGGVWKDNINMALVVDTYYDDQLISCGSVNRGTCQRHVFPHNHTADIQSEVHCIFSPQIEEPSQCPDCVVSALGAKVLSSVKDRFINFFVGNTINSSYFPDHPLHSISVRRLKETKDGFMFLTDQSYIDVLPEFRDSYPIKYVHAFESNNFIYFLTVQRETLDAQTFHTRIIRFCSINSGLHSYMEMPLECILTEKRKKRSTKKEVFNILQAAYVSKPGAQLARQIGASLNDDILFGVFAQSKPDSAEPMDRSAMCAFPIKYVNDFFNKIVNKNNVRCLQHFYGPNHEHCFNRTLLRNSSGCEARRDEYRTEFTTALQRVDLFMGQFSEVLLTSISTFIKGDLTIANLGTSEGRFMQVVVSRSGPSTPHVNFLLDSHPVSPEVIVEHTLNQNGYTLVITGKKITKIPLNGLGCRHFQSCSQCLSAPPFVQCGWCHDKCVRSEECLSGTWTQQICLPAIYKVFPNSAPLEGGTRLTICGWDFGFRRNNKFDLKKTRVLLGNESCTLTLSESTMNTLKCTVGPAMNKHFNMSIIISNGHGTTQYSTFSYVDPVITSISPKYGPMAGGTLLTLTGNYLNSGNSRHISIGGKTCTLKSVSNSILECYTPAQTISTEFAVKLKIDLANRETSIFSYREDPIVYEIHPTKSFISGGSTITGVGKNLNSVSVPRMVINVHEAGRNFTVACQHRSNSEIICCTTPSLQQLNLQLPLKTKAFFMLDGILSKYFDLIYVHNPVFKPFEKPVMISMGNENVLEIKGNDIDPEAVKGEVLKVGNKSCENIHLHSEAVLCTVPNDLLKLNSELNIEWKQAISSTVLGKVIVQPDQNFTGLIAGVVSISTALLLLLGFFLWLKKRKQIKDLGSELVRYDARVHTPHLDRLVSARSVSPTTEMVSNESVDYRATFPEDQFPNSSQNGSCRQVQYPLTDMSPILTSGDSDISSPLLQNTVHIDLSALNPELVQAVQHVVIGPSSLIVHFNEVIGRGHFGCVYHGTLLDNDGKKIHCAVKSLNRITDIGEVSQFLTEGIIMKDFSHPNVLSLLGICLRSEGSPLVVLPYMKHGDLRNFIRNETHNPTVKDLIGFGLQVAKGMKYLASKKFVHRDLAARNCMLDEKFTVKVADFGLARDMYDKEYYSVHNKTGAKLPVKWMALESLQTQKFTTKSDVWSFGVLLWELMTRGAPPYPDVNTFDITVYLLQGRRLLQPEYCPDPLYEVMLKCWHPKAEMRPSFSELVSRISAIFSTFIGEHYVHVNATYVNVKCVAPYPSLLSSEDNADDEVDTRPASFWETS
Sequence of Phosphatidylinositol 4,5-bisphosphate 3-kinase catalytic subunit alpha isoform (P42336 whole entry, canonical isoform): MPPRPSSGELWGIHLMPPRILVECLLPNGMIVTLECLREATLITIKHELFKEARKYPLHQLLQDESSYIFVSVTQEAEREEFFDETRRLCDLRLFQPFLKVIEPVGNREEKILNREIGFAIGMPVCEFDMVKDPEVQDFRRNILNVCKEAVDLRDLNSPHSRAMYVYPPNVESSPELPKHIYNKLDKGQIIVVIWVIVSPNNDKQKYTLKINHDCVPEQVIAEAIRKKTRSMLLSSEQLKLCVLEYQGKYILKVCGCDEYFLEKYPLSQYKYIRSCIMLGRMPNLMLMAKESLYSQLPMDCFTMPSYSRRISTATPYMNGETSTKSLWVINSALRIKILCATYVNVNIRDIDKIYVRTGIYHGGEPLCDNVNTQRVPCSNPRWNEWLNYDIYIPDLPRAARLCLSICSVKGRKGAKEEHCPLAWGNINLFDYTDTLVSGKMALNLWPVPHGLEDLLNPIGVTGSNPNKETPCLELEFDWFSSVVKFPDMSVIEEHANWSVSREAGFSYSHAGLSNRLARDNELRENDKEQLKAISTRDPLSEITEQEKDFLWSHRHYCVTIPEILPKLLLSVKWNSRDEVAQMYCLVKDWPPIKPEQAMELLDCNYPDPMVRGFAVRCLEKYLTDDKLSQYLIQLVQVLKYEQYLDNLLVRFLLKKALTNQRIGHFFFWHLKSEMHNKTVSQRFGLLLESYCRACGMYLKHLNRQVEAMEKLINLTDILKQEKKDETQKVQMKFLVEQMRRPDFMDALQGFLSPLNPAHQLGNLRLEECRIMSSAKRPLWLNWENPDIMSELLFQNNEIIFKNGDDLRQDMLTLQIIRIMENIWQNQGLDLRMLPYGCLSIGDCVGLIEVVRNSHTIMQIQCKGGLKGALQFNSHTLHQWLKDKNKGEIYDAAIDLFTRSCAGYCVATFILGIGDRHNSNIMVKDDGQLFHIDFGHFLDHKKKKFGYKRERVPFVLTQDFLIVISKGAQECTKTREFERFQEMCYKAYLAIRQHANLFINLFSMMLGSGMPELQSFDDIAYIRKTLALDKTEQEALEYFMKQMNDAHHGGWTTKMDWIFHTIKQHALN
Sequence of Mast/stem cell growth factor receptor Kit (P10721 whole entry): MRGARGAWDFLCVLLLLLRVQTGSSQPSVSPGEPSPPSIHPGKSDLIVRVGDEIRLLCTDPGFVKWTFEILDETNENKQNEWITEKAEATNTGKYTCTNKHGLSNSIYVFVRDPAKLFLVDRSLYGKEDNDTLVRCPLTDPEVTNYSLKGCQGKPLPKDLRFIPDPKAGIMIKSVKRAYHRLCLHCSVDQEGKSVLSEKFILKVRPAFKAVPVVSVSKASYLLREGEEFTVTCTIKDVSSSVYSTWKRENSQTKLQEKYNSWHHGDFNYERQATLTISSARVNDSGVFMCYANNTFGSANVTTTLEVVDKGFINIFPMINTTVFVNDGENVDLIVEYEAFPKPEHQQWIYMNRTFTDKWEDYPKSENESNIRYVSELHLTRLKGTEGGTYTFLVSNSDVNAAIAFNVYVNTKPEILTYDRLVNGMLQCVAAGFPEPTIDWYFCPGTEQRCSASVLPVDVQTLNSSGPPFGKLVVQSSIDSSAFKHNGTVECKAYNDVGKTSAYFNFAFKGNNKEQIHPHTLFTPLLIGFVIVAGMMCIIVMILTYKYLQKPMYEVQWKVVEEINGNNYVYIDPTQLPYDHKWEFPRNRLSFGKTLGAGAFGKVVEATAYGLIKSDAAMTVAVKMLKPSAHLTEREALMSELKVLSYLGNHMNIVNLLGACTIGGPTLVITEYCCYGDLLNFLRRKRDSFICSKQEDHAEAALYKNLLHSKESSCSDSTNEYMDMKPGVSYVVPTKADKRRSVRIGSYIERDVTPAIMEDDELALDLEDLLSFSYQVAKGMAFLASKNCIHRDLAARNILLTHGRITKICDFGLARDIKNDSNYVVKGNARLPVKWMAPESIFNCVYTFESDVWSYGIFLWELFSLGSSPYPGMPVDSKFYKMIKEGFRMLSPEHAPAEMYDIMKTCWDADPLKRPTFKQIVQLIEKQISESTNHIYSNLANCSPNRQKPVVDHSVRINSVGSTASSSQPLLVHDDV
Sequence of Receptor-type tyrosine-protein kinase FLT3 (P36888 whole entry): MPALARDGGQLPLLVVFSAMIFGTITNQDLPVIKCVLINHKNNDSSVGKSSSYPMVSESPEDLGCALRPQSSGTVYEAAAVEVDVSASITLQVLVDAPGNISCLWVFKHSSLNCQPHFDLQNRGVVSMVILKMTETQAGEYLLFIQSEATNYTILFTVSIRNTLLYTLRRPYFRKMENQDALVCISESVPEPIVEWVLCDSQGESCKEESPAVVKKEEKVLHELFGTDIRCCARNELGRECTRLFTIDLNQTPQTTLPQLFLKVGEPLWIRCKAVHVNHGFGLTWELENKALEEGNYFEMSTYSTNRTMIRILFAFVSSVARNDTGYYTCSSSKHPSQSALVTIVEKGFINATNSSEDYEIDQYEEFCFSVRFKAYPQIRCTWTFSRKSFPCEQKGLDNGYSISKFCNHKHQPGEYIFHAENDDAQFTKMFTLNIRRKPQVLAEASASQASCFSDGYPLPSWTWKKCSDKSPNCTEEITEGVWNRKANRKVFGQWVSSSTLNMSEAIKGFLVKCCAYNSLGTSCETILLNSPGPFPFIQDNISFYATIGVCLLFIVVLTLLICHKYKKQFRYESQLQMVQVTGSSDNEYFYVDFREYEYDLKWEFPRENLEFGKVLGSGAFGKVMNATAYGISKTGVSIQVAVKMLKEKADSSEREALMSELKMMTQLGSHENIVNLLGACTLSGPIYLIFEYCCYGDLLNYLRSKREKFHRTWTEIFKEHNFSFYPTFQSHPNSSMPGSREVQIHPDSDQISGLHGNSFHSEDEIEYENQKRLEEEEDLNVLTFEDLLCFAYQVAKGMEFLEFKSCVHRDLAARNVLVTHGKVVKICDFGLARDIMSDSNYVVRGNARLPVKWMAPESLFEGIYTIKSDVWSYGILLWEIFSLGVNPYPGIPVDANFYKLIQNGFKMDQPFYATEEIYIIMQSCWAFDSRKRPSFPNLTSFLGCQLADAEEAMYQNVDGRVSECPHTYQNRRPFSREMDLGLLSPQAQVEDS

- IC50 [3]: > 3.5 µM
- bioavailability [9]: 31.4%
- clearance [10]: 21.2 mL/min/kg
- Cmax [12]: 0.95 µM
- Drug uptake [13]: BLD
- concentration at 1 h [14]: 32.6 µM
- concentration at 4 h [16]: 17.8 µM
- Cmax [18]: 1.3 µM
- IC50 [19]: > 3.5 µM
- IC50 [22]: > 3.5 µM
- IC50 [23]: > 3 µM
- Cmax [24]: 9.14 µM
Structure (SMILES): Cc1c(C(=O)N2CCOc3ccc(-c4ccc(N)nc4)cc3C2)ccc(S(C)(=O)=O)c1F
- inhibition in vivo at 100 mg/kg [1]: 83%
- inhibition in vivo at 100 mg/kg [2]: 3%
- inhibition in vivo at 100 mg/kg [4]: 95%
- inhibition in vivo at 100 mg/kg [5]: 88%
- inhibition in vivo at 100 mg/kg [6]: 10%
- Activity [7]: 40%
- inhibition in vivo at 100 mg/kg [8]: -49%
- inhibition in vivo at 100 mg/kg [11]: 13%
- inhibition in vivo at 100 mg/kg [15]: -19%
- inhibition in vivo at 100 mg/kg [17]: 91%
- inhibition in vivo at 100 mg/kg [20]: 43%
- inhibition in vivo at 100 mg/kg [21]: 92%
